Hits are enriched below; roughly 1.4% of the tested compounds scored in any of these assays.
Myeloid diff 2: induction of myeloid progenitor differentiation, primary screen, cell-based, flow cytometry, MLPCN library; ER-HoxA9 myeloid progenitors, lysozyme-GFP differentiation; calls only at 10 µM; 1% of 360,000 active; AID 624256, 2012;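 active = normalized GFP-positive differentiation at or above the plate's own cutoff, the solvent-only control mean plus 3 SD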;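 note: cells exposed to compound for four days before flow analysis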
CASP6 VEID inh: human caspase-6 inhibitors, primary screen, biochemical, VEID-R110 fluorescence, single point, set 2; 0.53% of 350,000 active; purified caspase-6, Z-VEID-R110 cleavage fluorescence; inhibition, % at 12.5 µM; P55212;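 active = mean inhibition across replicates at least about 35%, with every replicate also reaching that limit, limit read from the data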
Target sequence (P55212 24-179 limits assumed): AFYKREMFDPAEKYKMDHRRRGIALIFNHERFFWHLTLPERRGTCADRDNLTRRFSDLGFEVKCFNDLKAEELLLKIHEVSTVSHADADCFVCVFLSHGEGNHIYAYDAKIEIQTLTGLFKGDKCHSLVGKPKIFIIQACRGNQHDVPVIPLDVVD
Target sequence (P55212 194-293 limits assumed): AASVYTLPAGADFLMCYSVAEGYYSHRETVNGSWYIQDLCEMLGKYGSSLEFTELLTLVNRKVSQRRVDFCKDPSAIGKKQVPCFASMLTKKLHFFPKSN
Vif imaging: HIV Vif self-association inhibitors, primary screen, imaging, HEK293T, single point. 0.35% of 340,000 active. AID 602346, 2012. HEK293T cells, Vif self-association by quenched fluorescence, 24 h. inhibition, % at 7.49 µM; in the data active = inhibition above about 50%, passing the limit was not always enough
T cell HTS: modulators of CD8 T cell-vesicle binding, primary screen, mouse 2C CD8+ T cells, flow cytometry; 2C CD8+ T cell-vesicle binding; stronger effect = lower value; response (vesicle binding), % at 7 µM; 0.068% of 330,000 active; AID 2052, 2009;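 active = response, share of CD8 T cells binding vesicles, and their 90th percentile fluorescence all below set limits, cut at about 80% in these data, passing the limit was not always enough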;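 note: values below 100% mean blocked vesicle binding to the CD8+ T cells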
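Incubation: binding step 1.5 h, 37 °C, antibody labelling 20 min, ice; system: murine 2C transgenic CD8+ T lymphocytes; technique: cytometric PE anti-B7-1 and Alexa647 anti-CD8 signals after 1% paraformaldehyde fixation; also added: QL9-charged Drosophila Ld/ICAM-1/B7-1 vesicles; control set: naked versus QL9-loaded vesicles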
Myeloid diff CP1: inducers of myeloid progenitor differentiation, confirmation, cell-based, GFP/Mac1 flow cytometry, cherry pick 01 | shares compounds with Myeloid diff 2 | ER-HoxA9 myeloid progenitors, GFP/Mac1 double-positive flow | calls only | 2% of 2,300 active;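 active = share of green or green-and-red cells above 9 and 9% in run 1 or 4 and 3% in run 2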
GFP autofluor: counter-screen for myeloid differentiation promoters: compound fluorescence. fluorescence response, % (test concentration not listed). shares compounds with Myeloid diff 2. ER-HoxA9 myeloid progenitors, no estrogen, GFP autofluorescence flow cytometry; vehicle wells 0%, positive control 100%. 7.4% of 2,300 active;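 active = over 5% cells positive for green fluorescent reporter, or over 2% positive for both it and APC stain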
Of the large screens only hits and unclear results are named; the others gave an inactive call (follow-up assays come after a bar, where shown).

CCOC(=O)c1c(NC(=O)C(C)Sc2cccc[n+]2[O-])sc2c1CCN(Cc1ccccc1)C2 (centres undefined)	Myeloid diff 2 active (no result: CASP6 VEID inh) | Myeloid diff CP1 inactive | GFP autofluor inactive
COc1ccc(N2C(c3ccsc3)=Cc3cc4c(cc3C2c2c[nH]c3ccccc23)OCO4)cc1 (centres undefined)	Myeloid diff 2 active (no result: Vif imaging, T cell HTS) | Myeloid diff CP1 inactive | GFP autofluor inactive
O=C1CSC(=Nc2ccccc2)N1	none (no result: CASP6 VEID inh)
CC(=O)Nc1nc(-c2ccccc2)nc(-c2ccccc2OC(C)=O)n1	Myeloid diff 2 active | Myeloid diff CP1 inactive | GFP autofluor inactive
O=C(Nc1ccc(Cc2ccncc2)cc1)C1CCC(N2C(=O)C3C4C=CC(C5CC45)C3C2=O)CC1 (centres undefined)	Myeloid diff 2 active (no result: CASP6 VEID inh) | Myeloid diff CP1 inactive | GFP autofluor inactive
CC(C)N1CCc2c(sc(NC(=O)c3nc4ccccc4s3)c2C(N)=O)C1	Myeloid diff 2 active | Myeloid diff CP1 inactive | GFP autofluor inactive
O=C1CSC(=S)N1N=Cc1c(F)cccc1Cl	none (no result: T cell HTS)
COc1ccc2c3c([nH]c2c1)[C@H](CO)N(C(=O)c1cccnc1)CC31CN(C(=O)NC(C)C)C1	none (no result: Myeloid diff 2, Vif imaging, T cell HTS)
Cc1occc1C(=O)N/N=C/C(Br)=C/c1ccccc1	Myeloid diff 2 active | Myeloid diff CP1 inactive | GFP autofluor inactive
CN(C)CC(=O)Nc1ccc2c(c1)[C@@H]1C[C@H](CC(=O)NCCc3ccccc3)O[C@H](CO)[C@@H]1O2	none (no result: Myeloid diff 2, Vif imaging, T cell HTS)
O=C1C=CN2CCCCC2CC1 (centres undefined)	Myeloid diff 2 active | Myeloid diff CP1 inactive | GFP autofluor inactive
CCN(CC)C(=O)CSc1nnc([C@H](CCSC)NC(=O)OC(C)(C)C)o1	none (no result: CASP6 VEID inh)
CO[C@@H]1CN(C)C(=O)c2cc(NS(=O)(=O)CC(F)(F)F)ccc2OC[C@H](C)N(C(=O)NC(C)C)C[C@@H]1C	none (no result: Myeloid diff 2, Vif imaging, T cell HTS)
Cc1ccc2[nH]cc(/C=C/c3cc[n+](C)cc3)c2c1	Myeloid diff 2 inconclusive (no result: Vif imaging)
O=C(NNC1=Nc2cccc3cccc1c23)c1ccc(Br)cc1	Myeloid diff 2 active | Myeloid diff CP1 inactive | GFP autofluor 12.4
COc1ccc(/C=C2\C(=O)NCC(=O)N2Cc2ccccc2)cc1	Myeloid diff 2 active (no result: CASP6 VEID inh) | Myeloid diff CP1 inactive | GFP autofluor inactive
CN(C)C(=O)[C@H]1[C@H](CO)[C@H]2Cn3c(ccc(C4=CCCC4)c3=O)[C@@H]1N2CC1CC1	none (no result: Myeloid diff 2, Vif imaging, T cell HTS)
O=C(N/N=C/c1cn(-c2ccccc2)nc1-c1cc2ccccc2o1)c1cccnc1	none
CN(C)c1ccc(C=c2c3ccccc3n3c2cc(-c2ccccc2)[n+]3C)cc1	Myeloid diff 2 inconclusive (no result: T cell HTS)
O=C(c1ccccn1)N1CC2(C1)[C@@H](c1ccccc1)[C@H](CO)N2C(=O)C1CCC1	none (no result: Myeloid diff 2, Vif imaging, T cell HTS)
CC(C)NC(=O)N[C@H]1C=C[C@H](CC(=O)NCCCN(C)C)O[C@@H]1CO	none (no result: Myeloid diff 2, Vif imaging, T cell HTS)
COc1ccc(-c2sc(C(=O)c3ccc(Cl)cc3Cl)cc2CC(=O)O)cc1	Myeloid diff 2 active | Myeloid diff CP1 inactive | GFP autofluor inactive
COc1cc(CCC(=O)Nc2ccc(S(=O)(=O)NC3=NCCCCC3)cc2)cc(OC)c1OC	none | Myeloid diff CP1 inactive | GFP autofluor inactive
Cc1ccc(N/C(N)=N/c2nc3c(c(=O)[nH]2)CCCC3)c(C)c1	Myeloid diff 2 active (no result: CASP6 VEID inh) | Myeloid diff CP1 inactive | GFP autofluor inactive
O=C(CC(F)(F)F)N1C[C@@H]2[C@H](c3ccccc31)[C@@H](CO)N2C(=O)c1cccnc1	none (no result: Myeloid diff 2, Vif imaging, T cell HTS)
Cc1noc(C)c1S(=O)(=O)Nc1ccc2c(c1)C(=O)N([C@H](C)CO)C[C@@H](C)[C@@H](CN(C)C(=O)NC1CCCCC1)OCCCC[C@@H](C)O2	none (no result: Myeloid diff 2, Vif imaging, T cell HTS)
O=C(/C=C/c1cccc(F)c1)Nc1cc(S(=O)(=O)N2CCOCC2)ccc1N1CCCC1	none
Cc1ccc(/C=N/NC(=O)c2cc3c(s2)CCCC3)o1	none | Myeloid diff CP1 inactive | GFP autofluor inactive
Cc1cccc2cc3c(N)c(C(=O)Nc4ccc(N5CCOCC5)cc4)sc3nc12	none (no result: CASP6 VEID inh)

Source: PubChem
